In ChEMBL document CHEMBL1138683 (J Med Chem, 2004):

Legend:
Mus musculus [1] = test: Anti convulsant activity administered intra peritoneally to mouse at maximal electroshock test at 4 hr after the drug administered with dose of 300 mg/kg; 0/1= No of animals protected /No of animals tested; assay type: functional
Mus musculus [2] = test: Anti convulsant activity administered intra peritoneally to mouse for subcutaneous metrazol test at 4 hr after the drug administered with dose of 100 mg/kg; 0/1= No of animals protected /No of animals tested; assay type: functional
[3] = Anti convulsant activity administered intra peritoneally to mouse for toxicity at 4 hr with dose of 100 mg/kg; 0/4= No of animals exhibiting toxicity /No of animals tested; assay type: organism-based; set-up: dose 100 mg/kg; conditions: in vivo, ip
Mus musculus [4] = test: Anti convulsant activity administered intra peritoneally to mouse at maximal electroshock test at 0.5 h after the drug administered with dose of 30 mg/kg; 0/1= No of animals protected /No of animals tested; assay type: functional
[5] = Anti convulsant activity administered intra peritoneally to mouse for toxicity at 0.5 hr with dose of 300 mg/kg; 0/4= No of animals exhibiting toxicity /No of animals tested; assay type: organism-based; set-up: dose 300 mg/kg; conditions: in vivo, ip
Mus musculus [6] = test: Anti convulsant activity administered intra peritoneally to mouse for subcutaneous metrazol test at 0.5 h with dose of 300 mg/kg; 0/1= No of animals protected /No of animals tested; assay type: functional
[7] = Anti convulsant activity administered intra peritoneally to mouse for toxicity at 4 hr with dose of 300 mg/kg; 0/2= No of animals exhibiting toxicity /No of animals tested; assay type: organism-based; set-up: dose 300 mg/kg; conditions: in vivo, ip
Mus musculus [8] = test: Anti convulsant activity administered intra peritoneally to mouse for subcutaneous metrazol test at 4 hr with dose of 300 mg/kg; 0/1= No of animals protected /No of animals tested; assay type: functional
Mus musculus [9] = test: Anti convulsant activity administered intra peritoneally to mouse at maximal electroshock test at 4 hr after the drug administered with dose of 30 mg/kg; 0/1= No of animals protected /No of animals tested; assay type: functional
Rattus norvegicus [10] = test: Anticonvulsant activity after oral administration of 50 mg/kg dose after 30 min in rats; + means 25% of the animals protected; assay type: functional, organism-based; set-up: dose 50 mg/kg
How it was run: (§1)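 Rats dosed orally with compound dissolved or suspended in 0.5% methylcellulose (0.04 mL per 10 g body weight). Anticonvulsant protection (MES or scMet) and toxicity scored at 15 min, 30 min, 1 h, 2 h and 4 h after dosing. Graded in steps of 25% of animals protected or showing toxicity.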

[11] = Anti convulsant activity administered intra peritoneally to mouse for toxicity at 0.5 hr with dose of 30 mg/kg; 0/4= No of animals exhibiting toxicity /No of animals tested; assay type: organism-based; set-up: dose 30 mg/kg; conditions: in vivo, ip
Mus musculus [12] = test: Anti convulsant activity administered intra peritoneally to mouse at maximal electroshock test at 0.5 h after the drug administered with dose of 300 mg/kg; 0/1= No of animals protected /No of animals tested; assay type: functional
Mus musculus [13] = test: Anti convulsant activity administered intra peritoneally to mouse for subcutaneous metrazol test at 0.5 hr with dose of 30 mg/kg; 0/1= No of animals protected /No of animals tested; assay type: functional
Mus musculus [14] = test: Anti convulsant activity administered intra peritoneally to mouse for subcutaneous metrazol test at 4 hr after the drug administered with dose of 30 mg/kg; 0/1= No of animals protected /No of animals tested; assay type: functional; conditions: route intraperitoneal
[15] = Anti convulsant activity administered intra peritoneally to mouse for toxicity at 0.5 hr with dose of 100 mg/kg; 0/8= No of animals exhibiting toxicity /No of animals tested; assay type: organism-based; set-up: dose 100 mg/kg; conditions: in vivo, ip
[16] = (§2) Anti convulsant activity administered intra peritoneally to mouse for toxicity at 4 hr with dose of 30 mg/kg; 0/2= No of animals exhibiting toxicity /No of animals tested; assay type: organism-based; set-up: dose 30 mg/kg; conditions: in vivo, ip
Mus musculus [17] = test: as §2; assay type: functional
Mus musculus [18] = test: Anti convulsant activity administered intra peritoneally to mouse at maximal electroshock test at 4 hr after the drug administered with dose of 100 mg/kg; 0/3= No of animals protected /No of animals tested; assay type: functional
Rattus norvegicus [19] = test: Anticonvulsant activity after oral administration of 100 mg/kg dose after 1 hr in rats;+ means 25% of the animals protected; assay type: functional, organism-based; set-up: dose 100 mg/kg
How it was run: (§3)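 Oral dosing of rats at a single dose, compound dissolved or suspended in 0.5% methylcellulose. Protection in the MES or scMet test checked 15 min, 30 min, 1 h, 2 h and 4 h after dosing. Scored as 25/50/75/100% of animals protected (+ to ++++), – for none.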

Mus musculus [20] = test: Anticonvulsant activity administered intraperitoneally to mouse for toxicity at 4 hr with dose of 30 mg/kg; assay type: functional; conditions: route intraperitoneal
How it was run: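 Mice given compound i.p. at 30, 100 or 300 mg/kg, dissolved or suspended in 0.5% methylcellulose. Toxicity scored 0.5 h and 4 h after dosing, recorded as number of animals showing toxicity per number tested.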

[21] = Anti convulsant activity administered intra peritoneally to mouse for toxicity at 0.5 hr with dose of 100 mg/kg; 1/8= No of animals exhibiting toxicity /No of animals tested; assay type: organism-based; set-up: dose 100 mg/kg; conditions: in vivo, ip
Rattus norvegicus [22] = test: Anticonvulsant activity after oral administration of 100 mg/kg dose after 30 min in rats; +means 25% of the animals protected; assay type: functional, organism-based; set-up: dose 100 mg/kg; how it was run: as §3
[23] = Anti convulsant activity administered intra peritoneally to mouse for toxicity at 0.5 hr with dose of 300 mg/kg; 4/4= No of animals exhibiting toxicity /No of animals tested; assay type: organism-based; set-up: dose 300 mg/kg; conditions: in vivo, ip
Mus musculus [24] = test: Anti convulsant activity administered intra peritoneally to mouse for subcutaneous metrazol test at 0.5 hr with dose of 100 mg/kg; 0/1= No of animals protected /No of animals tested; assay type: functional
Mus musculus [25] = test: Anti convulsant activity administered intra peritoneally to mouse at maximal electroshock test at 0.5 hr after the drug administered with dose of 100 mg/kg; 0/3= No of animals protected /No of animals tested; assay type: functional
Rattus norvegicus [26] = test: Anticonvulsant activity after oral administration of 100 mg/kg dose after 1 hr in rats; + means 25% of the animals protected; assay type: functional, organism-based; set-up: dose 100 mg/kg; how it was run: as §3
Rattus norvegicus [27] = test: Anticonvulsant activity after oral administration of 100 mg/kg dose after 4 hr in rats; +means 25% of the animals protected; assay type: functional, organism-based; set-up: dose 100 mg/kg; how it was run: as §3
Rattus norvegicus [28] = test: Anticonvulsant activity after oral administration of 100 mg/kg dose after 2 hr in rats; + means 25% of the animals protected; assay type: functional, organism-based; set-up: dose 100 mg/kg; how it was run: as §3
Rattus norvegicus [29] = test: Anticonvulsant activity after oral administration of 100 mg/kg dose after 4 hr in rats;+ means 25% of the animals protected; assay type: functional, organism-based; set-up: dose 100 mg/kg; how it was run: as §3
Rattus norvegicus [30] = test: Anticonvulsant activity after oral administration of 30 mg/kg dose after 30 min in rats; -means No protection; assay type: functional, organism-based; set-up: dose 30 mg/kg; how it was run: as §3
Rattus norvegicus [31] = test: Anticonvulsant activity after oral administration of 50 mg/kg dose after 15 min in rats; +++ means 75% of the animals protected; assay type: functional, organism-based; set-up: dose 50 mg/kg; how it was run: as §3
Mus musculus [32] = test: Anti convulsant activity administered intra peritoneally to mouse for subcutaneous metrazol test at 0.5 hr with dose of 300 mg/kg; 1/1= No of animals protected /No of animals tested; assay type: functional
Rattus norvegicus [33] = test: Anticonvulsant activity after oral administration of 50 mg/kg dose after 30 min in rats; ++ means 50% of animals protected; assay type: functional, organism-based; set-up: dose 50 mg/kg; how it was run: as §1
Mus musculus [34] = test: Anti convulsant activity administered intra peritoneally to mouse at maximal electroshock test at 0.5 hr after the drug administered with dose of 300 mg/kg; 1/1= No of animals protected /No of animals tested; assay type: functional
[35] = Anti convulsant activity administered intra peritoneally to mouse for subcutaneous metrazol test at 4 hr with dose of 300 mg/kg; 3/4= No of animals protected /No of animals tested; assay type: ADME, organism-based; set-up: dose 300 mg/kg
Rattus norvegicus [36] = test: Anticonvulsant activity after oral administration of 80 mg/kg dose after 15 min in rats; + means 25% of the animal protected; assay type: functional, organism-based; set-up: dose 80 mg/kg
How it was run: (§4)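 Maximal electroshock test in rats after oral dosing in 0.5% methylcellulose (0.04 mL per 10 g body weight). Protection read at 15 min, 30 min, 1 h, 2 h and 4 h after dosing. Graded as the percentage of animals protected, in steps of 25%.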

Rattus norvegicus [37] = test: Anticonvulsant activity after oral administration of 80 mg/kg dose after 2 hr in rats; + means 25% of the animal is protected; assay type: functional, organism-based; set-up: dose 80 mg/kg; how it was run: as §4
Rattus norvegicus [38] = test: Anticonvulsant activity after oral administration of 80 mg/kg dose after 4 hr in rats;+ means 25% of the animals protected; assay type: functional, organism-based; set-up: dose 80 mg/kg; how it was run: as §4
Mus musculus [39] = test: Anti convulsant activity administered intra peritoneally to mouse at maximal electroshock test at 0.5 h after the drug administered with dose of 100 mg/kg; 1/3= No of animals protected /No of animals tested; assay type: functional
Mus musculus [40] = test: Anti convulsant activity administered intra peritoneally to mouse at maximal electroshock test at 4 hr after the drug administered with dose of 300 mg/kg; 1/1= No of animals protected /No of animals tested; assay type: functional
Rattus norvegicus [41] = test: Anticonvulsant activity after oral administration of 80 mg/kg dose after 1 hr in rats;+means 25% animals protected; assay type: functional, organism-based; set-up: dose 80 mg/kg; how it was run: as §4
Rattus norvegicus [42] = test: Anticonvulsant activity after oral administration of 100 mg/kg dose after 2 hr in rats;++ means 50% of the animals protected; assay type: functional, organism-based; set-up: dose 100 mg/kg; how it was run: as §3
Rattus norvegicus [43] = test: Anticonvulsant activity after oral administration of 100 mg/kg dose after 30 min in rats; +++ means 75% of the animals protected; assay type: functional, organism-based; set-up: dose 100 mg/kg; how it was run: as §3

Row | SMILES | Activity (Mus musculus [1]) | Activity (Mus musculus [2]) | Toxicity [3] | Activity (Mus musculus [4]) | Toxicity [5] | Activity (Mus musculus [6]) | Toxicity [7] | Activity (Mus musculus [8]) | Activity (Mus musculus [9]) | Toxicity [11] | Activity (Mus musculus [12]) | Activity (Mus musculus [13]) | Activity (Mus musculus [14]) | Toxicity [15] | Toxicity [16] | Activity (Mus musculus [18]) | Toxicity [21] | Toxicity [23] | Activity (Mus musculus [24]) | Activity (Mus musculus [25]) | also measured
1 | CC1(C)C(C(=O)NNC(=O)C2C(C)(C)C2(C)C)C1(C)C | 0 | 0 | 0 | 0 | 0 | 0 | 0 | 0 | 0 | 0 | 0 | 0 | 0 | 0 | 0 | 0 |  |  |  |  | Activity (Rattus norvegicus [10]): 25% of the animals protected; Activity (Mus musculus [17]): 0
2 | CC(CO)NC(=O)C1C(C)(C)C1(C)C (stereo not given) | 0 | 0 | 0 | 0 |  | 0 | 0 | 0 | 0 | 0 | 0 | 0 | 0 |  |  | 0 | 1 | 4 | 0 | 0 | Activity (Rattus norvegicus [19]): 25% of the animals protected; Toxicity (Mus musculus [20]): 0; Activity (Rattus norvegicus [22]): 25% of the animals protected
3 | CCC(CO)NC(=O)C1C(C)(C)C1(C)C (stereo not given) | 0 | 0 | 0 | 0 |  | 0 | 0 | 0 | 0 | 0 | 0 | 0 | 0 |  |  | 0 | 1 | 4 | 0 | 0 | Activity (Rattus norvegicus [26]): 25% of the animals protected; Toxicity (Mus musculus [20]): 0; Anticonvulsant Activity (Rattus norvegicus [27]): 25% of the animals protected; Activity (Rattus norvegicus [28]): 25% of the animals protected; Activity (Rattus norvegicus [29]): 25% of the animals protected
4 | CC1(C)C(C(=O)NCCO)C1(C)C | 0 | 0 | 0 | 0 |  |  | 0 | 0 | 0 | 0 |  | 0 | 0 |  | 0 | 0 | 1 | 4 | 0 | 0 | Activity (Rattus norvegicus [30]): 75% of the animals protected; Activity (Rattus norvegicus [31]): 75% of the animals protected; Activity (Mus musculus [32]): 1; Anticonvulsant Activity (Rattus norvegicus [33]): 50% of animals protected; Activity (Mus musculus [34]): 1
5 | CNC(=O)N(C)C(=O)C1C(C)(C)C1(C)C |  | 0 | 0 | 0 |  | 0 | 0 | 0 | 0 | 0 |  | 0 | 0 |  | 0 | 0 | 1 |  | 0 |  | Toxicity [35]: 3; Activity (Rattus norvegicus [36]): 25% animals protected; Activity (Rattus norvegicus [37]): 25% animals protected; Activity (Rattus norvegicus [38]): 25% animals protected; Activity (Mus musculus [39]): 1; Activity (Mus musculus [34]): 1; Activity (Mus musculus [40]): 1; Activity (Rattus norvegicus [41]): 25% animals protected
6 | CC1(C)C(C(=O)NCCS(=O)(=O)[O-])C1(C)C.[Na+] | 0 | 0 | 0 | 0 | 0 | 0 | 0 | 0 | 0 | 0 | 0 | 0 | 0 | 0 | 0 | 0 |  |  |  |  | Activity (Rattus norvegicus [26]): 25% of the animals protected; Activity (Rattus norvegicus [27]): 25% of the animals protected; Activity (Rattus norvegicus [28]): 25% of the animals protected; Anticonvulsant Activity (Rattus norvegicus [42]): 50% of the animals protected; Activity (Rattus norvegicus [43]): 25% of the animals protected; Activity (Mus musculus [17]): 0
